Four molecules from paper PMC6393846 (Future Microbiology, 2019) can be followed below.

≈ marks a conversion by molar mass, not a printed value. Some results are limits rather than exact numbers.

Experiment [1] has as its system S. epidermidis 126 (hGISE clinical isolate). Nature of the experiment: Broth microdilution MIC/MBC, clinical isolate. In kind it is cell-based, Staphylococcus epidermidis. Conditions: for MIC: Staphylococcus epidermidis. On the technique in general: In broth dilution the organism is exposed to a series of concentrations in liquid medium.
For experiment [2], the system named is S. epidermidis. Nature of the experiment: Antibiotics combined with plantaricins, summary statements. Conditions: summary in abstract/discussion; PlnEF with antibiotic; strain not specified. In kind it is cell-based, Staphylococcus epidermidis. In a few lines:
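Broth microdilution with S. epidermidis grown overnight in LB at 37 °C with shaking and adjusted by viable count. Twofold antibiotic series: vancomycin and teicoplanin 0.097–50 μg/ml, gentamicin 0.0097–5 μg/ml, tetracycline 0.016–8 μg/ml. Each well also held a fixed paired plantaricin at 12.5 or 6.25 μM, each partner peptide equimolar. MIC/MBC read after 20 h.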

In experiment [3] the test system is Staphylococcus epidermidis ATCC 12228. Conditions: for reduction of the MIC of the antibiotic in the presence of PlnJK: 12.5 μM PlnJK with antibiotic versus antibiotic alone.
For experiment [4] the test system is unchanged. Nature of the experiment: microbe, parasite or virus in culture. Conditions: ATCC12228.
The mark [5] stands for this setting: 12.5 μM PlnEF with antibiotic versus antibiotic alone.

In the case of `CNC(C)C1CCC(N)C(OC2C(N)CC(N)C(OC3OCC(C)(O)C(NC)C3O)C2O)O1` (stereo not drawn) [Gentamicin], in experiment [1] (setting [5]), the “reduction of the MBC of the antibiotic in the presence of PlnEF” value is on record as 260 fold and the “reduction of the MIC of the antibiotic in the presence of PlnEF” value is listed as 500 fold. The molecule also yielded an MIC in experiment [1] greater than 5 µg/mL. Moreover, the “enhancement of the effects of the antibiotic by plantaricin” value (“enhancement” for short) in experiment [2] is greater than 500 fold. The “reduction of the MIC of the antibiotic in the presence of PlnJK” value in experiment [3] is “approximately sevenfold”. In addition, the MIC in experiment [4] stood at 0.31 µg/mL (≈ 0.649 µM).
With `CN(C)[C@@H]1C(O)=C(C(N)=O)C(=O)[C@@]2(O)C(O)=C3C(=O)c4c(O)cccc4[C@@](C)(O)[C@H]3C[C@@H]12` [Tetracycline], the “reduction of the MIC of the antibiotic in the presence of PlnEF” value worked out at 125 fold in experiment [1] (setting [5]) and 500 fold in experiment [3] (setting [5]). The same molecule yielded an MIC in experiment [1] of no less than 2 µg/mL. In experiment [2], the “enhancement” value was greater than 500 fold.
On to `CN[C@H](CC(C)C)C(=O)N[C@H]1C(=O)N[C@@H](CC(N)=O)C(=O)N[C@H]2C(=O)N[C@H]3C(=O)N[C@H](C(=O)N[C@H](C(=O)O)c4cc(O)cc(O)c4-c4cc3ccc4O)[C@H](O)c3ccc(c(Cl)c3)Oc3cc2cc(c3O[C@@H]2O[C@H](CO)[C@@H](O)[C@H](O)[C@H]2O[C@H]2C[C@](C)(N)[C@H](O)[C@H](C)O2)Oc2ccc(cc2Cl)[C@H]1O` [Vancomycin], for which, in experiment [2], the “enhancement” value is recorded as greater than 30 fold. Besides, in experiment [4], the MBC amounted to 6.25 µg/mL (≈ 4.31 µM) and the MIC worked out at 3.1 µg/mL (≈ 2.14 µM).
In the case of Teicoplanin, in experiment [2], the “enhancement” value is listed as greater than 30 fold. Moreover, in experiment [3], the “reduction of the MIC of the antibiotic in the presence of PlnJK” value is recorded as “twofold”.
